Test results reported in ChEMBL document CHEMBL4229460, “Design and biological evaluation of novel hybrids of 1, 5-diarylpyrazole and Chrysin for selective COX-2 inhibition” (Bioorg Med Chem, 2018).

Legend:
HeLa [1] = assay: Induction of apoptosis in human HeLa cells assessed as late apoptotic cells at 5 uM after 12 hrs by Annexin-V-FITC/propidium iodide staining based flow cytometry (reference value: 2.57%); type: functional
Outline: (§1)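 HeLa seeded at 2 × 10⁵ cells/well. Dose series was 0, 1.25, 2.5, 5 and 10 μM for 24 h; time course was 5 μM for 12, 24, 36 or 48 h. Trypsinized and washed in ice-cold PBS, then stained in binding buffer with Annexin V-FITC and PI for 10 min in the dark. Flow cytometry scored early (Annexin⁺/PI⁻) and late (Annexin⁺/PI⁺) apoptotic cells.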

HeLa [2] = assay: Disruption of mitochondrial membrane potential in human HeLa cells assessed as collapse of the mitochondrial membrane potential at 1.25 uM after 12 hrs by JC1 staining based flow cytometry (reference value: 0.768%); type: functional
HeLa [3] = assay: Induction of apoptosis in human HeLa cells assessed as live cells at 5 uM after 24 hrs by Annexin-V-FITC/propidium iodide staining based flow cytometry (reference value: 94.6 to 95.1%); type: functional; outline: as §1
HeLa [4] = assay: Disruption of mitochondrial membrane potential in human HeLa cells assessed as intact mitochondrial membrane at 2.5 uM after 12 hrs by JC1 staining based flow cytometry (reference value: 99.2%); type: functional
HeLa [5] = assay: Induction of apoptosis in human HeLa cells assessed as live cells at 2.5 uM after 24 hrs by Annexin-V-FITC/propidium iodide staining based flow cytometry (reference value: 94.6%); type: functional; outline: as §1
MCF7 = assay: Antiproliferative activity against human MCF7 cells after 48 hrs by MTT assay; type: functional, cell-based; conditions: MCF7, 48 h
HeLa [6] = assay: Induction of apoptosis in human HeLa cells assessed as necrotic cells at 10 uM after 24 hrs by Annexin-V-FITC/propidium iodide staining based flow cytometry (reference value: 0.242%); type: functional; outline: as §1
HeLa [7] = assay: Induction of apoptosis in human HeLa cells assessed as necrotic cells at 5 uM after 48 hrs by Annexin-V-FITC/propidium iodide staining based flow cytometry (reference value: 1.12%); type: functional
Outline: (§2)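 HeLa cells in DMEM with 10% FBS, penicillin/streptomycin, 37 °C, 5% CO₂; seeded 2 × 10⁵ cells/well in six-well plates, treated at 0, 1.25, 2.5, 5 and 10 μM for 24 h, or at 5 μM for 12, 24, 36 or 48 h. Cells trypsinized, washed in ice-cold PBS, stained in binding buffer with Annexin V-FITC and PI for 10 min in the dark, then analyzed by flow cytometry.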

HeLa [8] = assay: Cell cycle arrest in human HeLa cells assessed as accumulation at G2/M phase at 1.25 uM after 24 hrs by propidium iodide staining based flow cytometry (reference value: 21.45%); type: functional
HeLa [9] = assay: Disruption of mitochondrial membrane potential in human HeLa cells assessed as intact mitochondrial membrane at 5 uM after 12 hrs by JC1 staining based flow cytometry (reference value: 99.2%); type: functional
HeLa [10] = assay: Induction of apoptosis in human HeLa cells assessed as necrotic cells at 5 uM after 24 hrs by Annexin-V-FITC/propidium iodide staining based flow cytometry (reference value: 0.242 to 1.12%); type: functional; outline: as §2
[11] = molecular target: T1, Prostaglandin G/H synthase 2 (Homo sapiens, UniProt P35354); assay: Inhibition of COX2 (unknown origin) using arachidonic acid as substrate pretreated for 10 mins followed by substrate addition and measured after 2 mins by ELISA
T1 sequence (P35354 whole entry): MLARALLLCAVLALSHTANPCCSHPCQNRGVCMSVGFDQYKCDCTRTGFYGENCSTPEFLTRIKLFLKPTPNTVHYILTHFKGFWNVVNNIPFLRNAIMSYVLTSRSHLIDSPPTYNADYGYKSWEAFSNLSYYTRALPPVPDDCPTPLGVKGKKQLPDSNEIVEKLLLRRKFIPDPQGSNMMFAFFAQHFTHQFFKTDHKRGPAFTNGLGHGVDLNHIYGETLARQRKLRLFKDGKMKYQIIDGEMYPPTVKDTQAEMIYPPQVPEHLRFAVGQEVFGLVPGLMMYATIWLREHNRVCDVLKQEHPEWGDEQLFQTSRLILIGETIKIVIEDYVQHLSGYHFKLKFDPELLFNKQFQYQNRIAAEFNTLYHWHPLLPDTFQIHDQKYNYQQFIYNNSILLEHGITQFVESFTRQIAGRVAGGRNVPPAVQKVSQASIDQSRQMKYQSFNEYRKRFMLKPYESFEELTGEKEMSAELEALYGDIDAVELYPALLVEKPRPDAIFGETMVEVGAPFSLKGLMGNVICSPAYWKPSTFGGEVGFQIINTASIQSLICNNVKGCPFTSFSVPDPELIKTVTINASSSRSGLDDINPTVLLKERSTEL

HeLa [12] = assay: Induction of apoptosis in human HeLa cells assessed as early apoptotic cells at 10 uM after 24 hrs by Annexin-V-FITC/propidium iodide staining based flow cytometry (reference value: 2.98%); type: functional; outline: as §1
HeLa [13] = assay: Induction of apoptosis in human HeLa cells assessed as necrotic cells at 1.25 uM after 24 hrs by Annexin-V-FITC/propidium iodide staining based flow cytometry (reference value: 0.242%); type: functional; outline: as §1
Homo sapiens = organism: Homo sapiens; assay: Selectivity index, ratio of IC50 for COX1 (unknown origin) to ratio of IC50 for COX2 (unknown origin)
Outline: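 Enzyme ELISA kit: COX-1 or COX-2 preincubated with compound at 0, 1, 10 or 100 μM for 10 min at 37 °C in 0.1 M Tris-HCl pH 8.0, 5 mM EDTA, 2 mM phenol, 1 μM heme. Started with 100 μM arachidonic acid for 2 min at 37 °C, stopped with 1 M HCl. PGH₂ reduced by stannous chloride; PGF2α read by enzyme immunoassay at 450 nm. Index taken as the ratio of the COX IC50 values.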

HeLa [14] = assay: Cell cycle arrest in human HeLa cells assessed as accumulation at S phase at 1.25 uM after 24 hrs by propidium iodide staining based flow cytometry (reference value: 18.16%); type: functional
HeLa [15] = assay: Cell cycle arrest in human HeLa cells assessed as accumulation at G1 phase at 5 uM after 24 hrs by propidium iodide staining based flow cytometry (reference value: 55.51%); type: functional
HeLa [16] = assay: Disruption of mitochondrial membrane potential in human HeLa cells assessed as collapse of the mitochondrial membrane potential at 5 uM after 12 hrs by JC1 staining based flow cytometry (reference value: 0.768%); type: functional
HeLa [17] = assay: Cell cycle arrest in human HeLa cells assessed as accumulation at G2/M phase at 10 uM after 24 hrs by propidium iodide staining based flow cytometry (reference value: 21.45%); type: functional
HeLa [18] = assay: Induction of apoptosis in human HeLa cells assessed as late apoptotic cells at 2.5 uM after 24 hrs by Annexin-V-FITC/propidium iodide staining based flow cytometry (reference value: 1.72%); type: functional; outline: as §1
HeLa [19] = assay: Induction of apoptosis in human HeLa cells assessed as live cells at 5 uM after 36 hrs by Annexin-V-FITC/propidium iodide staining based flow cytometry (reference value: 95.1%); type: functional; outline: as §1
HeLa [20] = assay: Disruption of mitochondrial membrane potential in human HeLa cells assessed as collapse of the mitochondrial membrane potential at 2.5 uM after 12 hrs by JC1 staining based flow cytometry (reference value: 0.768%); type: functional

IC50 (MCF7): 3230 nM | IC50 [11]: 230 nM | Ratio IC50 (Homo sapiens): 206
SMILES: COc1ccc(-c2cc(COC(=O)COc3cc(O)c4c(=O)cc(-c5ccccc5)oc4c3)nn2-c2ccc(C)cc2)cc1
Activity (HeLa [1]): 7.07% | Activity (HeLa [2]): 3.1% | Activity (HeLa [3]): 43.7 - 57.3% | Activity (HeLa [4]): 93.4% | Activity (HeLa [5]): 74.5% | Activity (HeLa [6]): 0.325% | Activity (HeLa [7]): 1.43% | Activity (HeLa [8]): 13.65% | Activity (HeLa [9]): 90.5% | Activity (HeLa [10]): 0.073 - 0.427% | Activity (HeLa [12]): 36.8% | Activity (HeLa [13]): 1.18% | Activity (HeLa [14]): 17.96% | Activity (HeLa [15]): 72.83% | Activity (HeLa [16]): 9.32% | Activity (HeLa [17]): 5.24% | Activity (HeLa [18]): 8.28% | Activity (HeLa [19]): 48.7% | Activity (HeLa [20]): 5.61%
